Experimental data reported in ChEMBL document CHEMBL1133567, “5-Azidoimidacloprid and an acyclic analogue as candidate photoaffinity probes for mammalian and insect nicotinic acetylcholine receptors” (J Med Chem, 2000).

Assays:
[1] = target: Nicotinic acetylcholine receptor; test: Binding affinity for nAChR with [3H]imidacloprid in Drosophila; type: protein-complex assay, Drosophila melanogaster
[2] = target: Nicotinic acetylcholine receptor; test: Binding affinity for nAChR with [3H]imidacloprid in Myzus persicae; type: protein-complex assay
[3] = Binding affinity for nAChR with [3H]nicotine in rat brain; type: tissue-based
Method in brief: (§1)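 Competition with 5 nM [3H](-)-nicotine against varied inhibitor concentrations, using 400 µg protein from rat brain membranes or 100 µg protein from recombinant rat α4β2 membranes. Incubation 30 min at 22 °C in Tris-HCl pH 7.4 buffer with NaCl, KCl, CaCl2, MgSO4, EDTA. Stopped by filtration through polyethylenimine-soaked GF/B filters. Nonspecific binding with 5 µM (-)-nicotine.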

[4] = target: Neuronal acetylcholine receptor subunit alpha-4 (Rattus norvegicus, UniProt P09483+P12390); test: Binding affinity for nAChR with [3H]-nicotine in rat alpha4 beta2 membranes; type: cell membranes; method in brief: as §1
Sequence of Neuronal acetylcholine receptor subunit alpha-4 (P09483 whole entry, one chain of several): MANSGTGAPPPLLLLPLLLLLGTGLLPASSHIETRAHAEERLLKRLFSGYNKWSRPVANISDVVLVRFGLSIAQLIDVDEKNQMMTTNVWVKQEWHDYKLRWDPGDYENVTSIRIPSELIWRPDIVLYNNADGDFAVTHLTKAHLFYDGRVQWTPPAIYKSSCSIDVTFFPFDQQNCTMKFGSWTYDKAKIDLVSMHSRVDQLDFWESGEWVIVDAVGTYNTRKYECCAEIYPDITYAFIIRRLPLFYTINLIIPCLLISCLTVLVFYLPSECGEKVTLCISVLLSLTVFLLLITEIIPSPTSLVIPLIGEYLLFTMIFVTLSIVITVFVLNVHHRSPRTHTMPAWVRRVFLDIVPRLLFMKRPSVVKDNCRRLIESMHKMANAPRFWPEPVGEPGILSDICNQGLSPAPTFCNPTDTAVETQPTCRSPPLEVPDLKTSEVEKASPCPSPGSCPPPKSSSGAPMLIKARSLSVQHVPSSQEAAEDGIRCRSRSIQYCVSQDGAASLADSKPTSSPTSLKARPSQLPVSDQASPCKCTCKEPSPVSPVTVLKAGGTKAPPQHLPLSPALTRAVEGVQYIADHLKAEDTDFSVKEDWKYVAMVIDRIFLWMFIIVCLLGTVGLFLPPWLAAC

Row | Structure (SMILES) | Ki [1] | Ki [2] | Ki [3] | Ki [4]
1 | [N-]=[N+]=Nc1cc(CN2CCNC2=N[N+](=O)[O-])cnc1Cl [5-AZIDOIMIDACLOPRID] | 15 nM | 1 nM | 44 nM | 4.4 nM
2 | O=[N+]([O-])NC1=NCCN1Cc1ccc(Cl)nc1 [IMIDACLOPRID] | 2.1 nM | 1.9 nM | 290 nM | 50 nM
3 | C/N=C(\NCc1cnc(Cl)c(N=[N+]=[N-])c1)N[N+](=O)[O-] | 13 nM | 4.5 nM | 44 nM | 
4 | C/N=C(\NCc1ccc(Cl)nc1)N[N+](=O)[O-] | 10 nM | 12 nM | 3500 nM | 
